ChEMBL document CHEMBL4689842, “EUbOPEN Chemogenomics Library wave 1” (2021)

Tested on: Fibroblast
Experiment: Multiplex assay against human fibroblast
Format: toxicity, cell-based
Outline: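 On a CQ1 microscope at 37°C and 5% CO2, live cells were imaged after compound addition. They had been stained at seeding with Hoechst33342, BioTracker Green Microtubule Cytoskeleton Dye, MitoTracker Red and Annexin V Alexa Fluor 680. CellPathfinder machine-learning gating assigned cells to Hoechst high-intensity objects or normal cells, normal cells to healthy, pyknosed or fragmented nuclei, and pyknosed cells to mitotic or apoptotic. Tubulin, mitochondrial-mass and membrane-permeability phenotypes are per cents of healthy-nucleus cells.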

[1] = 12 h, 1 µM, compound concentration 1 uM, replicate 1
[2] = 12 h, 1 µM, compound concentration 1 uM, replicate 2
[3] = 12 h, 10 µM, compound concentration 10 uM, replicate 1
[4] = 12 h, 10 µM, compound concentration 10 uM, replicate 2
[5] = 24 h, 1 µM, compound concentration 1 uM, replicate 1
[6] = 24 h, 1 µM, compound concentration 1 uM, replicate 2
[7] = 24 h, 10 µM, compound concentration 10 uM, replicate 1
[8] = 24 h, 10 µM, compound concentration 10 uM, replicate 2
[9] = 48 h, 1 µM, compound concentration 1 uM, replicate 1
[10] = 48 h, 1 µM, compound concentration 1 uM, replicate 2
[11] = 48 h, 10 µM, compound concentration 10 uM, replicate 1
[12] = 48 h, 10 µM, compound concentration 10 uM, replicate 2

`Nc1ccc(C(=O)Nc2cccc(-c3nc(N4CCOCC4)c4oc5ncccc5c4n3)c2)cn1` was tested. Which “Population Apoptotic (%)” value [1] did it give?
The value was 63%.

And the “Population Fragmented Nuclei (%)” value [1]?
The value was 24%.

What about the “Population Healthy Nuclei (%)” value [1] of the same compound?
Its value is 43%.

What about the “Population Hoechst High Intensity Objects (%)” value [1] of the same compound?
Its value is 14%.

What about the “Population Mitochondria Different-Phenotype (%)” value [1] of the same compound?
The value was 4%.

And the “Population Mitotic Cells (%)” value [1]?
The value was 36%.

And the “Population Normal (%)” value [1]?
Its value is 85%.

And the “Population Pyknosed Nuclei (%)” value [1]?
The value was 31%.

What about the “Population Tubulin-Different-Phenotype (%)” value [1] of the same compound?
The value was 60%.

And the “Total Cell Count” value [1]?
Its value is 134.

And the “Population Apoptotic (%)” value [2]?
The value was 9%.

And the “Population Fragmented Nuclei (%)” value [2]?
Its value is 20%.

What about the “Population Healthy Nuclei (%)” value [2] of the same compound?
The value was 61%.

And the “Population Hoechst High Intensity Objects (%)” value [2]?
The value was 10%.

And the “Population Mitochondria Different-Phenotype (%)” value [2]?
Its value is 21%.

What about the “Population Mitotic Cells (%)” value [2] of the same compound?
Its value is 90%.

And the “Population Normal (%)” value [2]?
Its value is 89%.

And the “Population Pyknosed Nuclei (%)” value [2]?
Its value is 17%.

And the “Population Tubulin-Different-Phenotype (%)” value [2]?
The value was 28%.

And the “Total Cell Count” value [2]?
Its value is 55.

And the “Population Apoptotic (%)” value [3]?
Its value is 54%.

What about the “Population Fragmented Nuclei (%)” value [3] of the same compound?
Its value is 57%.

And the “Population Healthy Nuclei (%)” value [3]?
Its value is 28%.

What about the “Population Hoechst High Intensity Objects (%)” value [3] of the same compound?
The value was 41%.

And the “Population Mitochondria Different-Phenotype (%)” value [3]?
The value was 9%.

What about the “Population Mitotic Cells (%)” value [3] of the same compound?
The value was 45%.

And the “Population Normal (%)” value [3]?
Its value is 58%.

What about the “Population Pyknosed Nuclei (%)” value [3] of the same compound?
The value was 13%.

And the “Population Tubulin-Different-Phenotype (%)” value [3]?
Its value is 80%.

What about the “Total Cell Count” value [3] of the same compound?
Its value is 554.

And the “Population Apoptotic (%)” value [4]?
The value was 51%.

What about the “Population Fragmented Nuclei (%)” value [4] of the same compound?
Its value is 62%.

What about the “Population Healthy Nuclei (%)” value [4] of the same compound?
Its value is 15%.

What about the “Population Hoechst High Intensity Objects (%)” value [4] of the same compound?
Its value is 19%.

And the “Population Mitochondria Different-Phenotype (%)” value [4]?
The value was 76%.

And the “Population Mitotic Cells (%)” value [4]?
The value was 48%.

What about the “Population Normal (%)” value [4] of the same compound?
Its value is 80%.

And the “Population Pyknosed Nuclei (%)” value [4]?
The value was 22%.

What about the “Population Tubulin-Different-Phenotype (%)” value [4] of the same compound?
Its value is 90%.

And the “Total Cell Count” value [4]?
Its value is 69.

And the “Population Apoptotic (%)” value [5]?
The value was 38%.

And the “Population Fragmented Nuclei (%)” value [5]?
Its value is 38%.

And the “Population Healthy Nuclei (%)” value [5]?
Its value is 39%.

What about the “Population Hoechst High Intensity Objects (%)” value [5] of the same compound?
Its value is 16%.

What about the “Population Mitochondria Different-Phenotype (%)” value [5] of the same compound?
Its value is 3%.

What about the “Population Mitotic Cells (%)” value [5] of the same compound?
Its value is 61%.

What about the “Population Normal (%)” value [5] of the same compound?
The value was 83%.

And the “Population Pyknosed Nuclei (%)” value [5]?
Its value is 21%.

And the “Population Tubulin-Different-Phenotype (%)” value [5]?
Its value is 64%.

What about the “Total Cell Count” value [5] of the same compound?
Its value is 169.

And the “Population Apoptotic (%)” value [6]?
The value was 21%.

And the “Population Fragmented Nuclei (%)” value [6]?
The value was 28%.

And the “Population Healthy Nuclei (%)” value [6]?
The value was 52%.

And the “Population Hoechst High Intensity Objects (%)” value [6]?
The value was 5%.

What about the “Population Mitochondria Different-Phenotype (%)” value [6] of the same compound?
Its value is 42%.

And the “Population Mitotic Cells (%)” value [6]?
Its value is 78%.

And the “Population Normal (%)” value [6]?
Its value is 95%.

What about the “Population Pyknosed Nuclei (%)” value [6] of the same compound?
Its value is 18%.

What about the “Population Tubulin-Different-Phenotype (%)” value [6] of the same compound?
Its value is 27%.

And the “Total Cell Count” value [6]?
The value was 57.

What about the “Population Apoptotic (%)” value [7] of the same compound?
Its value is 68%.

And the “Population Fragmented Nuclei (%)” value [7]?
The value was 53%.

And the “Population Healthy Nuclei (%)” value [7]?
The value was 32%.

What about the “Population Hoechst High Intensity Objects (%)” value [7] of the same compound?
The value was 46%.

What about the “Population Mitochondria Different-Phenotype (%)” value [7] of the same compound?
The value was 30%.

And the “Population Mitotic Cells (%)” value [7]?
Its value is 31%.

And the “Population Normal (%)” value [7]?
Its value is 53%.

What about the “Population Pyknosed Nuclei (%)” value [7] of the same compound?
The value was 13%.

And the “Population Tubulin-Different-Phenotype (%)” value [7]?
Its value is 76%.

And the “Total Cell Count” value [7]?
The value was 514.

And the “Population Apoptotic (%)” value [8]?
Its value is 84%.

And the “Population Fragmented Nuclei (%)” value [8]?
Its value is 60%.

And the “Population Healthy Nuclei (%)” value [8]?
The value was 5%.

What about the “Population Hoechst High Intensity Objects (%)” value [8] of the same compound?
Its value is 19%.

What about the “Population Mitochondria Different-Phenotype (%)” value [8] of the same compound?
Its value is 100%.

What about the “Population Mitotic Cells (%)” value [8] of the same compound?
Its value is 15%.

What about the “Population Normal (%)” value [8] of the same compound?
Its value is 80%.

And the “Population Pyknosed Nuclei (%)” value [8]?
Its value is 34%.

And the “Population Tubulin-Different-Phenotype (%)” value [8]?
Its value is 100%.

And the “Total Cell Count” value [8]?
The value was 80.

And the “Population Apoptotic (%)” value [9]?
Its value is 66%.

And the “Population Fragmented Nuclei (%)” value [9]?
The value was 47%.

And the “Population Healthy Nuclei (%)” value [9]?
Its value is 45%.

What about the “Population Hoechst High Intensity Objects (%)” value [9] of the same compound?
Its value is 17%.

And the “Population Mitochondria Different-Phenotype (%)” value [9]?
The value was 0%.

What about the “Population Mitotic Cells (%)” value [9] of the same compound?
Its value is 33%.

What about the “Population Normal (%)” value [9] of the same compound?
The value was 82%.

And the “Population Pyknosed Nuclei (%)” value [9]?
The value was 7%.

And the “Population Tubulin-Different-Phenotype (%)” value [9]?
Its value is 60%.

What about the “Total Cell Count” value [9] of the same compound?
The value was 190.

And the “Population Apoptotic (%)” value [10]?
Its value is 0%.

What about the “Population Fragmented Nuclei (%)” value [10] of the same compound?
Its value is 58%.

What about the “Population Healthy Nuclei (%)” value [10] of the same compound?
The value was 41%.

And the “Population Hoechst High Intensity Objects (%)” value [10]?
Its value is 25%.

And the “Population Mitochondria Different-Phenotype (%)” value [10]?
The value was 3%.

What about the “Population Mitotic Cells (%)” value [10] of the same compound?
The value was 0%.

What about the “Population Normal (%)” value [10] of the same compound?
Its value is 74%.

What about the “Population Pyknosed Nuclei (%)” value [10] of the same compound?
The value was 0%.

And the “Population Tubulin-Different-Phenotype (%)” value [10]?
Its value is 76%.

And the “Total Cell Count” value [10]?
The value was 205.

And the “Population Apoptotic (%)” value [11]?
Its value is 51%.

What about the “Population Fragmented Nuclei (%)” value [11] of the same compound?
The value was 51%.

What about the “Population Healthy Nuclei (%)” value [11] of the same compound?
Its value is 25%.

And the “Population Hoechst High Intensity Objects (%)” value [11]?
Its value is 49%.

What about the “Population Mitochondria Different-Phenotype (%)” value [11] of the same compound?
Its value is 46%.

And the “Population Mitotic Cells (%)” value [11]?
The value was 48%.

What about the “Population Normal (%)” value [11] of the same compound?
The value was 50%.

What about the “Population Pyknosed Nuclei (%)” value [11] of the same compound?
Its value is 23%.

What about the “Population Tubulin-Different-Phenotype (%)” value [11] of the same compound?
The value was 78%.

What about the “Total Cell Count” value [11] of the same compound?
Its value is 516.

And the “Population Apoptotic (%)” value [12]?
The value was 100%.

And the “Population Fragmented Nuclei (%)” value [12]?
The value was 82%.

What about the “Population Healthy Nuclei (%)” value [12] of the same compound?
The value was 14%.

What about the “Population Hoechst High Intensity Objects (%)” value [12] of the same compound?
Its value is 67%.

And the “Population Mitotic Cells (%)” value [12]?
Its value is 0%.

What about the “Population Normal (%)” value [12] of the same compound?
Its value is 32%.

What about the “Population Pyknosed Nuclei (%)” value [12] of the same compound?
The value was 2%.

What about the “Population Tubulin-Different-Phenotype (%)” value [12] of the same compound?
Its value is 73%.

What about the “Total Cell Count” value [12] of the same compound?
Its value is 323.
